{"source": "ChEMBL document CHEMBL3085690", "about": "“Naturally occurring antimicrobial peptide OH-CATH30 selectively regulates the innate immune response to protect against sepsis” (J Med Chem, 2013)", "molecular_target": "Transcription factor p65 (Mus musculus) (UniProt Q04207)", "sequence (Q04207 whole entry)": "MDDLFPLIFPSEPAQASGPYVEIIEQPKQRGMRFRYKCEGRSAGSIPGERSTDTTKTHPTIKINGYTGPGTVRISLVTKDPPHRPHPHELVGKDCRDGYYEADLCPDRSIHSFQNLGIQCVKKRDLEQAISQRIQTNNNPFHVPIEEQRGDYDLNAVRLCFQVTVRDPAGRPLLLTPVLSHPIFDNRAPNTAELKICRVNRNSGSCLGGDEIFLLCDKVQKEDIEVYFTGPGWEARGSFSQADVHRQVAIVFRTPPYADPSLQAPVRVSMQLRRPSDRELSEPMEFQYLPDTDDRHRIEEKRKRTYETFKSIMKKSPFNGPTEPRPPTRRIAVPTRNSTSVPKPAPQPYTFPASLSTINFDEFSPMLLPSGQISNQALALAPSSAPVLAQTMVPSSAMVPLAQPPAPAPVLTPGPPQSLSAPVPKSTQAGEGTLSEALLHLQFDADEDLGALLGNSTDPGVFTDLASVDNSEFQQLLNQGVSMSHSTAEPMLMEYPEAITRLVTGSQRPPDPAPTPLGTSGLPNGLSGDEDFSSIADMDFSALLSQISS", "test": "Activation of NFkappaB p65 in mouse BMDM assessed as phosphorylation at 10 ug/ml after 15 to 30 mins by Western blotting", "how_it_was_run": "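BMDMs came from mouse bone marrow cultured in RPMI 1640 with 10% FCS and 20% L929-conditioned medium. After treatment, lysates were run on 10% SDS−PAGE, transferred to PVDF, blocked with 5% BSA, and probed for phospho-p65. Detection used an HRP anti-rabbit IgG secondary and chemiluminescence.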", "note": "Active and inactive are the calls of the source. No cut-off for these calls is given here.", "data": [{"molecule": "CC[C@H](C)[C@H](NC(=O)[C@H](CCCCN)NC(=O)[C@H](CCC(=O)O)NC(=O)[C@H](CCCCN)NC(=O)[C@H](CO)NC(=O)[C@H](CCCCN)NC(=O)[C@H](CCCNC(=N)N)NC(=O)[C@H](Cc1ccccc1)NC(=O)[C@H](Cc1ccccc1)NC(=O)[C@H](CC(=O)O)NC(=O)CNC(=O)[C@H](CC(C)C)NC(=O)[C@@H](N)CC(C)C)C(=O)NCC(=O)N[C@@H](CCCCN)C(=O)N[C@@H](CCC(=O)O)C(=O)N[C@@H](Cc1ccccc1)C(=O)N[C@@H](CCCCN)C(=O)N[C@@H](CCCNC(=N)N)C(=O)N[C@H](C(=O)N[C@H](C(=O)N[C@@H](CCC(N)=O)C(=O)N[C@@H](CCCNC(=N)N)C(=O)N[C@H](C(=O)N[C@@H](CCCCN)C(=O)N[C@@H](CC(=O)O)C(=O)N[C@@H](Cc1ccccc1)C(=O)N[C@@H](CC(C)C)C(=O)N[C@@H](CCCNC(=N)N)C(=O)N[C@@H](CC(N)=O)C(=O)N[C@@H](CC(C)C)C(=O)N[C@H](C(=O)N1CCC[C@H]1C(=O)N[C@@H](CCCNC(=N)N)C(=O)N[C@H](C(=O)N[C@@H](CCC(=O)O)C(=O)N[C@@H](CO)C(=O)O)[C@@H](C)O)C(C)C)[C@@H](C)CC)C(C)C)[C@@H](C)CC", "values": [{"measurement": "Activity", "value": "Active"}]}]}
